From PubChem BioAssay
A selection: hits, their analogues and other compounds. The true share with any hit is near 4.7%.
aSyn 5UTR inh = 5' untranslated region of α-synuclein, MLPCN primary screen; alpha-synuclein 5'UTR reporter, inhibitor activity; 0.82% of 300,000 active; AID 1813; inhibition, % (tested at 7.5 µM); in the data active means inhibition above about 60%;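 further: H4 neuroglioblastoma cells stably carrying SNCA 5'UTR luciferase fusion; 0% = DMSO wells and 100% = positive control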
IMP-1 inh-1 = blocks Pseudomonas aeruginosa IMP-1 metallo-beta-lactamase; purified IMP-1, nitrocefin hydrolysis, epi-absorbance fluorescence; inhibition, % at 5.6 µM; 0.45% of 290,000 active; AID 1556;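 active means inhibition above the mean plus 3 SD of all compounds in the same screening run, cut at about 4.5% in these data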;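 further: 0% = IMP-1 with DMSO and 100% = DMSO wells lacking enzyme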
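System: Purified recombinant IMP-1 metallo-beta-lactamase enzyme | Measured by: Fluorescence quenching readout, ex 480/em 530 nm | Replication: Singlicate | Incubation: 15 min preincubation plus 25 min reaction at 25 °C | Evaluation: Percent inhibition from optical density relative to buffer-blank wells | Benchmarks: DMSO with and without IMP-1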
697 NFkB inh = lowers PMA/ionomycin-induced NF-kB signal in 697 B cells | 697 B-cell NF-kB luciferase reporter, 16 h | inhibition, % at 4 µM | 0.33% of 330,000 active; in the data active means inhibition above about 35%
Jurkat NFkB inh = inhibitors of the PMA/ionomycin-induced NF-kB reporter in Jurkat cells; 0.53% of 330,000 active; PMA/ionomycin-induced NF-kB luciferase reporter, luminescence; AID 435003; inhibition, % at 4 µM; in the data active means inhibition above about 50%
Mdm2 MdmX PPI = human Mdm2/MdmX binding inhibition. O15151+Q00987. SaOS-2 split-luciferase Mdm2/MdmX complementation, luminescence. inhibition, % at 8 µM. 3% of 330,000 active. AID 485346;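 active means inhibition of at least 50% at 8 µM in the primary screen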
VIM-2 inh = blocks Pseudomonas aeruginosa VIM-2 metallo-beta-lactamase | 0.89% of 290,000 active | inhibition, % at 5.6 µM | purified VIM-2, nitrocefin hydrolysis, epi-absorbance fluorescence;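 active means inhibition above the mean of all tested compounds plus 3 SD, cutoff set per screening run, cut at about 7.5% in these data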;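 further: red hydrolysis product quenches plate fluorescence so inhibitors raise well fluorescence; 0% = enzyme with DMSO and 100% = DMSO without enzyme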
IMP-1 inh-2 = blocks IMP-1 metallo-beta-lactamase in VIM-2 selectivity screen. 1,300 tested, under 10 active. shares compounds with VIM-2 inh. inhibition, % at 5.6 µM. purified IMP-1, nitrocefin hydrolysis, epi-absorbance fluorescence. AID 1856; call rule not given here;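 further: 0% = enzyme with vehicle and 100% = vehicle without enzyme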
VIM-2 FRET ctr = VIM-2 FRET inhibition, artifact counter-screen; inhibition, % at 5.6 µM; 23% of 1,300 active; shares compounds with VIM-2 inh; purified VIM-2, CCF2 FRET substrate hydrolysis; AID 1857;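 active means inhibition above the mean of all tested compounds plus 3 SD, cut at about 19% in these data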;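 further: 0% = VIM-2 plus DMSO and 100% = no enzyme wells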
TEM-1 counter = blocks E. coli TEM-1 beta-lactamase in VIM-2 selectivity screen | shares compounds with VIM-2 inh | Purified TEM-1, nitrocefin hydrolysis, epi-absorbance fluorescence | inhibition, % at 5.6 µM | 3% of 1,300 active;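 active means inhibition above that campaign's mean inhibition plus 3 SD, cut at about 0.46% in these data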;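 further: 0% = TEM-1 with DMSO and 100% = TEM-1 with 100 µM potassium clavulanate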
Target sequence (P62593 whole entry, looked up): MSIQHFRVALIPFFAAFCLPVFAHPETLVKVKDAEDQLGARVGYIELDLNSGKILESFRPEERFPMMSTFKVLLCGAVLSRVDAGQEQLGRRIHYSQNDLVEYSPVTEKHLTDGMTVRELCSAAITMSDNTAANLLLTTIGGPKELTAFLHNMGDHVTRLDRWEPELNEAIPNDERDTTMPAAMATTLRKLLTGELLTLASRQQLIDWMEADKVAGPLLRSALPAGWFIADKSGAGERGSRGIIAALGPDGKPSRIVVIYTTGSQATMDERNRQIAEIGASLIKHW
VIM-2 inh conf = confirmation of P. aeruginosa VIM-2 metallo-beta-lactamase inhibitors; shares compounds with VIM-2 inh; purified VIM-2, nitrocefin hydrolysis, epi-absorbance; 96% of 1,300 active; inhibition, % at 5.6 µM;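 active means inhibition of the VIM-2 beta-lactamase enzyme above about 11% from the earlier first-round screen, limit read from the data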;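 further: 0% = VIM-2 with DMSO and 100% = buffer wells without enzyme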
The depositor's hits bear a star; / = not tested or not shown.

SMILES	aSyn 5UTR inh	IMP-1 inh-1	697 NFkB inh	Jurkat NFkB inh	Mdm2 MdmX PPI	VIM-2 inh	IMP-1 inh-2	VIM-2 FRET ctr	TEM-1 counter	VIM-2 inh conf
O=C(O)C/C(=C\c1cc(Cl)c2c(c1)OCO2)c1nc2ccccc2s1	1.7	1.3	2.7	-2.8	27.8	14.1*	0.1	39.8*	-4.9	23.1*
CN1CCN(C(=O)CCCOc2cc(=O)n(C)c3ccccc23)CC1	0.6	-2.9	28.5	-5.9	11.2	18.4*	-2.7	-1.8	-5.2	38.5*
CN1CCN(C(=O)CSc2cc(=O)n(C)c3ccccc23)CC1	-3.2	-2.9	16.0	13.0	15.6	31.1*	-2.2	0.8	-5.2	48.9*
CCc1ccc2nc3nc(C)cc(C)c3c(N)c2c1	-391.4	-1.6	-9.8	-37.4	43.8	22.9*	-1.2	-8.4	-2.9	41.3*
COc1ccccc1-c1csc2ncnc(Sc3nnnn3C)c12	/	/	-23.9	-16.9	47.2	/	/	/	/	/
CCc1nnc(NC(=O)CSc2nc3cc(OC)ccc3cc2C)s1	-15.3	-2.6	26.2	-6.2	-21.8	-1.8	/	/	/	/
CN(C)CCNC(=O)c1cc2c(=O)n(C)c3ccccc3c2n1C	-59.5	-3.4	7.4	-30.7	20.5	17.4*	-2.1	4.0	-6.5	28.0*
Cc1n[nH]c(C)c1N1C(=O)c2cccc3cc(Br)cc(c23)C1=O	26.6	-2.2	14.9	22.7	13.8	14.9*	-2.2	-4.8	-5.1	25.8*
Cc1ccc2nc(N(CCCN(C)C)C(=O)CCc3ccccc3)sc2c1	-9.6	-0.6	/	/	/	-2.3	/	/	/	/
COCCNC(=S)N/N=C(\C)c1ccc(-n2ccnc2)cc1	5.0	-2.4	-6.5	1.4	-1.3	67.2*	1.1	1.5	0.4*	81.7*
Oc1ccc(/C=N/Nc2cc(N3CCCC3)nc(N3CCCC3)n2)cc1	4.0	-2.2	-21.7	12.5	29.2	-1.4	/	/	/	/
CCCCCC(=O)NC(=S)Nc1ccccc1C(=O)OC	-3.0	-1.4	9.5	-2.4	-0.4	-1.7	/	/	/	/
O=C(COc1ccc2c3c(c(=O)oc2c1)CCCC3)NCc1ccncc1	-2.9	-1.0	24.3	-9.1	30.2	35.0*	-0.7	1.6	3.2*	46.8*
Cc1c(OCC(=O)NCc2cccnc2)ccc2c3c(c(=O)oc12)CCCC3	21.6	-3.1	15.3	11.8	2.1	16.8*	-2.6	-5.2	-16.2	25.9*
Cc1ccc(Cn2ccc(NC(=O)c3cc(-c4ccc(F)cc4)on3)n2)cc1	-25.4	-3.6	9.3	5.5	7.7	-1.8	/	/	/	/
COc1ccc(CCn2c(=N)c(C(=O)NCC3CCCO3)cc3c(=O)n4ccccc4nc32)cc1OC (stereo unspecified)	-43.8	-1.6	-33.0	-16.2	16.3	13.6*	-2.2	-1.0	-5.4	21.5*
CC(C)(C)c1ccc(-c2n[nH]c(=S)n2CCCN2CCOCC2)cc1	18.4	-2.1	-7.3	5.2	-1.6	13.3*	-4.2	33.3*	-8.2	21.7*
CC1(C)CC(=O)C=C(c2ccc(I)cc2)C1	/	/	0.4	-1.0	9.5	/	/	/	/	/
CC(=C/c1ccccc1)/C=N/n1c(-c2ccco2)n[nH]c1=S	27.2	-1.6	-17.2	12.2	-7.5	16.6*	-3.4	38.0*	-6.6	22.6*
CN1CCN(c2ccc(NC(=O)c3ccc(-c4cccc([N+](=O)[O-])c4)o3)cc2)CC1	-208.4	-1.0	-15.9	-21.6	-4.2	42.3*	-2.2	-3.7	-8.2	64.0*
COc1ccc(N2CCN(c3ncnc4c3cnn4-c3ccc(C)cc3C)CC2)cc1	-23.4	-3.7	-14.6	36.9	27.2	-0.2	/	/	/	/
Cc1c(OC(C)C(=O)NCc2cccnc2)ccc2c3c(c(=O)oc12)CCCC3 (stereo unspecified)	15.8	-1.5	23.4	0.2	3.7	13.6*	-2.2	-3.4	-11.9	24.0*
O=[N+]([O-])c1cc(-c2ccc(/C=N\n3cnnc3)o2)cc([N+](=O)[O-])c1	-7.6	-2.3	18.1	2.9	16.4	54.4*	-3.8	-0.8	-6.6	66.0*
O=C1CC(c2ccc3c(c2)OCCO3)Oc2ccccc21 (stereo unspecified)	-208.6	-1.7	-78.3	-82.9	-77.9	-0.3	/	/	/	/
Cc1ccc(C(=O)Nc2ccc(C(=O)N/N=C/c3ccc(C)o3)cc2)cc1	-19.7	-4.3	1.5	-12.5	6.6	-1.4	/	/	/	/
SMILES	aSyn 5UTR inh	IMP-1 inh-1	697 NFkB inh	Jurkat NFkB inh	Mdm2 MdmX PPI	VIM-2 inh	IMP-1 inh-2	VIM-2 FRET ctr	TEM-1 counter	VIM-2 inh conf
Cc1ccc2c(=O)n3c(nc2c1)C(Cc1ccc(O)cc1)NC(=O)c1ccc(Cl)cc1-3 (stereo unspecified)	/	/	-0.7	-20.7	26.7	/	/	/	/	/
COc1ccc(NC(=O)COc2cccc3c2CCN(Cc2cccnc2)C3=O)c(OC)c1	-11.7	0.2	-34.5	4.1	19.6	13.7*	-1.7	-5.2	-4.8	22.7*
CCOc1cc(/C=N/n2cnnc2)ccc1OC(=O)c1cccc([N+](=O)[O-])c1	6.7	0.6	24.8	14.0	24.5	12.6*	-3.9	-0.6	-3.8	14.4*
O=C(OCC(=O)N1CCCCCC1)c1ccc(F)cc1F	/	/	5.2	9.0	-39.3	/	/	/	/	/
CCCCn1c(=N)n(CC(=O)c2ccco2)c2ccccc21	-2.9	-1.0	-7.2	6.2	-10.7	-2.5	/	/	/	/
CCN1CCN(c2cc3c(nn2)Oc2ccccc2N3C)CC1	-128.5	-4.4	-25.9	-72.4	-54.7	13.1*	-3.0	11.1	-8.0	25.1*
Cc1noc(NS(=O)(=O)c2ccc(N/C=C\C(=O)c3cccs3)cc2)c1C	-33.7	-1.7	-11.5	-13.9	15.6	-2.7	/	/	/	/
Cc1c(OCC(=O)NCc2ccncc2)ccc2c3c(c(=O)oc12)CCCC3	-22.6	-0.1	-0.8	-8.0	8.5	48.9*	-0.2	-5.7	-6.8	63.1*
CCc1cc(=O)oc2c(C)c(OCC(=O)NC3CC(C)(C)NC(C)(C)C3)ccc12	0.1	-3.6	-6.2	-23.9	23.1	14.3*	-2.2	-0.8	-9.3	22.2*
Cc1cccc(NC(=O)CSCC(=O)Nc2ccccc2N2CCCC2)c1	4.6	-1.4	-4.0	14.4	25.0	-1.5	/	/	/	/
S=c1[nH]nc(-c2ccc3ccccc3n2)n1-c1ccc2c(c1)OCCO2	13.7	-1.7	-16.7	5.8	3.0	19.6*	-3.5	37.7*	-6.8	21.6*
CCOC(=O)C1CCN(c2cc3c(cc2NC(=O)c2ccccc2Cl)n(C)c(=O)n3C)CC1	4.1	-1.3	-4.4	-2.6	18.3	-2.5	/	/	/	/
